Screening data as filed in PubChem BioAssay.
M1 ag: agonists of human M1 muscarinic receptor | P11229 | AID 588814 | 0.33% of 360,000 active | CHO-K1 hM1, Fluo-8 calcium fluorescence, agonist mode; 0% DMSO, 100% acetylcholine EC100 | activation, % at 3 µM;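 active = activation above the run's mean compound activation plus 3 SD, cut at about 16% in these data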;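 also: peak over basal fluorescence ratio within a 140 s kinetic read after compound addition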
M5 ag: CHRM5 agonism in calcium assay | activation, % at 3 µM | CHO-K1 hM5 cells, Fluo-8 calcium fluorescence; 0% DMSO wells, 100% maximal acetylcholine response | 0.19% of 360,000 active | P08912;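 active = activation above the run's mean over test compounds plus 3 SD, cut at about 23% in these data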;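 also: signal is peak over basal fluorescence ratio across the kinetic read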
Target sequence (P08912 whole entry, looked up): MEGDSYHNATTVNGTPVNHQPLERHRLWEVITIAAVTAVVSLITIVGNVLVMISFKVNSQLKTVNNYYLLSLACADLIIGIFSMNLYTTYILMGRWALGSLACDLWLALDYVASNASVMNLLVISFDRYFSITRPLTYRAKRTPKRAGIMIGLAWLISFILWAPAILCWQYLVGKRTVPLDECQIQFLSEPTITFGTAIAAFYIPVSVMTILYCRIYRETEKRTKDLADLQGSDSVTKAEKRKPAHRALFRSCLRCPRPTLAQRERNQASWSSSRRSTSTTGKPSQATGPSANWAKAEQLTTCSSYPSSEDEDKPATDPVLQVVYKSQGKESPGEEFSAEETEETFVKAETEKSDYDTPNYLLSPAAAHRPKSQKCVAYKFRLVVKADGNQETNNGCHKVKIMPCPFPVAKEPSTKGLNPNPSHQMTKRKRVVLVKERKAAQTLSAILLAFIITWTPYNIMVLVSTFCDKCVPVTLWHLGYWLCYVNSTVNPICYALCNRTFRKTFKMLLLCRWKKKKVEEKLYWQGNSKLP
CHRM1 PAM: positive allosteric modulators of human M1 muscarinic receptor. 0.088% of 360,000 active. activation, % at 3 µM. AID 588819. CHO-K1 hM1, Fluo-8 calcium fluorescence, ACh EC20; 0% = ACh EC20, 100% = maximal ACh. P11229; in the data active = activation above about 19%, passing the limit was not always enough
M5 PAM: potentiates acetylcholine response at human M5 receptor; CHO-K1 hM5, Fluo-8 calcium, ACh EC20 PAM; 0% = ACh EC20, 100% = ACh EC100; 0.3% of 360,000 active; activation, % at 3 µM; P08912;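 active = activation above the run cutoff, the mean activation of all test compounds plus 3 SD, cut at about 18% in these data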
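Assay system: CHO-K1 hM5 cells / Incubation: Fluo-8 loading 80 min at 37 °C plus 30 min room temperature / Technique: Fluo-8 calcium dye fluorescence, kinetic read / Repeats: single replicate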
M1 antag: human CHRM1 antagonism. CHO-K1 hM1, Fluo-8 calcium fluorescence, ACh EC80 antagonist. 1.3% of 360,000 active. P11229. inhibition, % at 3 µM. AID 588852;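 active = percent inhibition above its own plate's cutoff, namely the mean of that plate's compound wells plus 3 SD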;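 also: peak over basal fluorescence ratio during 140 s after agonist addition; 0% = ACh EC80 plus DMSO and 100% = DMSO alone without agonist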
CHRM5 antagonist: CHRM5 antagonism in calcium assay. P08912. CHO-hM5 cells, Fluo-8 calcium fluorescence, ACh EC80. inhibition, % at 3 µM. 0.59% of 360,000 active. AID 624040;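 active = inhibition above a per-plate cutoff, the mean of that plate's test compounds plus 3 SD, cut at about 27% in these data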;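 also: 0% = acetylcholine EC80 with DMSO and 100% = DMSO without agonist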
Starred values were filed as active, the others as inactive. Rows were chosen to be rich in hits. Some 2.1% of all compounds tested hit in one or more screens of this group.

SMILES	M1 ag	M5 ag	CHRM1 PAM	M5 PAM	M1 antag	CHRM5 antagonist
COC(=O)C1=CN(Cc2cccs2)C=C(C(=O)OC)C1c1cccc(Cl)c1	-5	-10	-5	-21	7	9
CCOC(=O)c1c(C)[nH]c(C)c1S(=O)(=O)N(C)CC(=O)Nc1ccc(C)cn1	-4	-3	4	6	-9	6
CCCn1c(=O)c(C(=O)NNC(=O)c2ccccc2[N+](=O)[O-])c(O)c2ccccc21	-2	-4	6	4	-12	-3
O=C(CN1CCN(C(=O)CNC(=O)c2ccc3c(c2)OCO3)CC1)Nc1cccc(F)c1	-1	1	11	19*	-11	-8
COC(=O)c1ccc(CSc2ccc3nnc(-c4cccc(F)c4)n3n2)o1	-11	-2	-19	-5	38*	5
CNC(=O)COc1ccc(Nc2nnc(-c3ccc(C)c(S(N)(=O)=O)c3)c3ccccc23)cc1	45*	1	-20	0	14	2
Cc1nc2ccc(Cl)cc2c(-c2ccccc2Cl)c1CC(=O)O	-2	-1	6	5	-4	-8
COC(=O)c1ccc(CN2CCC(CO)(Cc3cccc(OC)c3)CC2)cc1	-7	-10	-28	-12	75*	5
CC1(OC(=O)C2CCCC2)C(=O)C=C2C=C(c3ccsc3)N(C3CCCCC3)C=C2C1=O (configuration not stated)	-4	-1	-12	-13	10	3
CCOC(=O)CSc1nc(C)c2ccccc2n1	-3	0	2	-2	-5	5
CC(=O)CSc1nnc(-c2ccc(S(=O)(=O)N3CCOCC3)cc2)n1C	-5	-2	5	7	-2	-3
CC(=O)OCCn1c2nc(=O)[nH]c(=O)c-2nc2cc(C)c(C)cc21	202*	418*	-27	-30	38*	42*
COc1ccc2[nH]c3c(NCCCOC(C)C)ncnc3c2c1	-8	-3	-13	-13	11	14
O=C(NCc1ccc(F)cc1)c1cccc2c1C(=O)c1ccc(N3CCC(N4CCCCC4)CC3)cc1S2(=O)=O	-8	3	-25	0	40*	7
CCOc1ccc(CCNC(=O)CSc2n[nH]c(N)n2)cc1OCC	-2	-3	1	-8	0	30*
CCCCCCCCCCOC(=O)Cn1c(COc2ccccc2OC)[n+](C)c2ccccc21	21*	-25	-29	-30	69*	45*
COc1ccc(C2=NOC(C(=O)NCC(C)C)C2)cc1 (configuration not stated)	-5	-1	7	-4	-11	1
COc1ccc(/C=N/NC(=S)NC2CCS(=O)(=O)C2)cc1OC (configuration not stated)	-2	1	-4	-7	-3	7
COc1ccc(C(=O)Nn2c(SCc3ccc([N+](=O)[O-])cc3)nc3ccccc3c2=O)cc1	-1	-3	-1	18*	2	6
CCCOc1ccc(CSc2nc3ccccc3[nH]2)cc1	-3	2	-27	-21	38*	42*
CCCn1c(=O)c(C(=O)NNC(=O)c2ccccc2Cl)c(O)c2ccccc21	30*	0	-16	-3	10	10
N#Cc1ccccc1S(=O)(=O)N1CCN(C(=O)[C@@H]2CCCN2C(=O)c2cccs2)CC1	-4	0	-10	1	33*	1
O=C(COC(=O)COc1cccc(F)c1)NCCC1=CCCCC1	1	1	11	-1	-8	4
Cc1ccc(C(C)C)c(OCCCNCc2cccnc2)c1	-14	-10	-31	-22	21	20
CCCN1CCN(C(=O)C2CCN(S(=O)(=O)c3c(C)noc3/C=C/c3ccc(C)cc3)CC2)CC1	-5	-8	-22	-8	34*	15
SMILES	M1 ag	M5 ag	CHRM1 PAM	M5 PAM	M1 antag	CHRM5 antagonist
Cc1ccc(C(=O)NCC2CCCN2S(=O)(=O)c2ccc(C)cc2)cc1 (configuration not stated)	-3	0	-6	5	7	2
Cc1nn(C)c(C)c1CN(C)S(=O)(=O)c1ccc(F)cc1	6	4	2	-10	-21	10
Cc1ccsc1C(=O)OCC(=O)N(C)C1CCCCC1	-4	4	-2	-8	3	11
CC(C)NC(=O)c1ccc(CN2CCc3ccccc3C2)cc1	-9	-25	-27	-3	45*	11
COc1ccc(CCNc2c(C)c(C)nc3ncnn23)cc1	4	11	-16	-23	31	29*
CC1(C(=O)NC(=S)NNC(=O)c2ccncc2)CCCCC1	39*	9	-9	-12	2	1
COc1ccccc1C(=O)Nc1nc2ccccc2s1	-6	-7	-17	6	31*	-5
Cc1ccc(S(=O)(=O)NCCCC(=O)C=[N+]=[N-])cc1	-4	-8	0	-6	0	2
Cc1ccc(C(C)C)c(OCCNCCc2ccccc2)c1	-1	-12	-21	-27	30*	-2
COc1cccc(-c2nc(OC(C)C)c3ccccc3n2)c1	-4	-3	4	0	-11	5
COc1ccc(S(=O)(=O)NCCc2ccccc2)cc1	0	-7	-9	-7	29*	-3
CCCc1cc(=O)n2[nH]c(-c3cc(OC)c(OC)c(OC)c3)nc2n1	-2	0	2	-3	-28	-1
FC(F)Oc1ccccc1NC(=S)Nc1cccnc1	-1	-1	7	2	-10	-3
Cc1cccc(NC(=O)NCCc2c[nH]c3ccccc23)c1	-4	0	3	-7	4	4
CN1CCN(CCOc2ccc(Cc3ccccc3)cc2)CC1	-8	-11	10	1	-18	2
COCCCN1CN(S(=O)(=O)c2ccc(C)cc2C)c2nc3ccccc3nc21	0	0	7	21*	-12	-7
CN(C)c1ccc(/C=C/c2nc3ccccc3c(=O)n2CCO)cc1	30*	22	-30	-16	34	13
FC(F)(F)c1cccnc1Oc1ccc(C2=NCCS2)cc1	24*	-1	1	1	-6	-1
CCOc1cc(C=O)ccc1OCCCN1C(=O)NC(C)(C)C1=O	-4	1	8	-7	-7	4
